Experimental data from ChEMBL document CHEMBL1681666, “Synthesis and in vitro screening of novel N-benzyl aplysinopsin analogs as potential anticancer agents” (2011).

How the values were obtained:
Type in all cases: functional
[1] = test system: MDA-MB-468; assay: Anticancer activity against human MDA-MB-468 cells
Outline: (§1)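 NCI 60-cell human tumour panel (leukemia, lung, colon, CNS, melanoma, ovarian, renal, prostate, breast). A first-stage single-dose screen at 10 µM was run. Compounds giving over 60% growth inhibition in at least eight lines went on to a five-dose response. Effect was plotted against log10 molar concentration per line. GI50 is the concentration giving 50% reduction in net protein increase versus control cells. LC50 is the concentration lethal to 50% of cells.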

[2] = test system: KM12; assay: Anticancer activity against human KM12 cells; outline: as §1
[3] = test system: OVCAR-5; assay: Anticancer activity against human OVCAR5 cells; outline: as §1
[4] = test system: HL-60(TB); assay: Anticancer activity against human HL-60(TB) cells; outline: as §1
[5] = test system: OVCAR-8; assay: Anticancer activity against human OVCAR8 cells; outline: as §1
[6] = test system: A498; assay: Anticancer activity against human A498 cells; outline: as §1
[7] = test system: SK-MEL-5; assay: Anticancer activity against human SK-MEL-5 cells; outline: as §1
[8] = test system: HT-29; assay: Anticancer activity against human HT-29 cells; outline: as §1
[9] = test system: NCI-H460; assay: Anticancer activity against human NCI-H460 cells; outline: as §1
[10] = test system: HOP-62; assay: Anticancer activity against human HOP62 cells; outline: as §1
[11] = test system: SF-268; assay: Anticancer activity against human SF268 cells; outline: as §1
[12] = test system: OVCAR-3; assay: Anticancer activity against human OVCAR3 cells; outline: as §1
[13] = test system: UO-31; assay: Anticancer activity against human UO31 cells
Outline: (§2)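 NCI 60-cell-line panel. A single-dose (10 µM) prescreen was run first. Compounds giving over 60% growth inhibition in at least eight lines then went to five-dose response studies. Dose-response curves of effect versus log10 concentration. GI50 is the molar concentration giving a 50% reduction in net protein increase versus control cells. LC50 is the concentration lethal to 50% of cells.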

[14] = test system: ACHN; assay: Anticancer activity against human ACHN cells; outline: as §1
[15] = test system: SK-MEL-2; assay: Anticancer activity against human SK-MEL-2 cells; outline: as §1
[16] = test system: MDA-MB-435; assay: Anticancer activity against human MDA-MB-435 cells; outline: as §1
[17] = test system: RXF 393; assay: Anticancer activity against human RXF393 cells; outline: as §1
[18] = test system: MDA-MB-231; assay: Anticancer activity against human MDA-MB-231 cells; outline: as §1
[19] = test system: SNB-19; assay: Anticancer activity against human SNB19 cells; outline: as §1
[20] = test system: CAKI-1; assay: Anticancer activity against human Caki1 cells; outline: as §1
[21] = Anticancer activity against human […] cells; outline: as §1
[22] = test system: PC-3; assay: Anticancer activity against human PC3 cells; outline: as §1
[23] = test system: SF-539; assay: Anticancer activity against human SF539 cells; outline: as §1
[24] = Anticancer activity against human Hs 578T cells; outline: as §1
[25] = test system: SK-MEL-28; assay: Anticancer activity against human SK-MEL-28 cells; outline: as §1
[26] = test system: NCI-H226; assay: Anticancer activity against human NCI-H226 cells; outline: as §1
[27] = test system: SK-OV-3; assay: Anticancer activity against human SKOV3 cells; outline: as §1
[28] = test system: NCI-H23; assay: Anticancer activity against human NCI-H23 cells; outline: as §1
[29] = test system: SNB-75; assay: Anticancer activity against human SNB75 cells; outline: as §2
[30] = test system: SF-295; assay: Anticancer activity against human SF295 cells; outline: as §1
[31] = test system: M14; assay: Anticancer activity against human M14 cells; outline: as §1
[32] = test system: T47D; assay: Anticancer activity against human T47D cells; outline: as §2
[33] = test system: UACC-62; assay: Anticancer activity against human UACC62 cells; outline: as §2
[34] = test system: COLO 205; assay: Anticancer activity against human COLO205 cells; outline: as §1
[35] = test system: IGROV-1; assay: Anticancer activity against human IGROV1 cells; outline: as §1
[36] = test system: MOLT-4; assay: Anticancer activity against human MOLT4 cells; outline: as §1
[37] = test system: CCRF-CEM; assay: Anticancer activity against human CCRF-CEM cells; outline: as §1
[38] = test system: HOP-92; assay: Anticancer activity against human HOP92 cells
Outline: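 NCI 60-cell human tumour panel screen that includes non-small cell lung lines. The first stage used a single 10 µM dose. Compounds reaching more than 60% growth inhibition in at least eight lines went on to five-dose response testing. GI50 and LC50 came from curves of effect against log10 molar concentration. GI50 is the concentration giving a 50% reduction in net protein increase versus control cells.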

[39] = test system: TK-10; assay: Anticancer activity against human TK10 cells; outline: as §2
[40] = test system: HCT-15; assay: Anticancer activity against human HCT15 cells; outline: as §1
[41] = Anticancer activity against human NCI/ADR cells; conditions: NCI/ADR-RES; outline: as §1
[42] = test system: NCI-H522; assay: Anticancer activity against human NCI-H522 cells; outline: as §1
[43] = test system: A549; assay: Anticancer activity against human A549 cells; outline: as §1
[44] = test system: SW-620; assay: Anticancer activity against human SW620 cells; outline: as §2
[45] = test system: Malme-3M; assay: Anticancer activity against human MALME-3M cells; outline: as §1
[46] = test system: EKVX; assay: Anticancer activity against human EKVX cells; outline: as §1
[47] = test system: K562; assay: Anticancer activity against human K562 cells; outline: as §1
[48] = test system: LOX IMVI; assay: Anticancer activity against human LOXIMVI cells; outline: as §1
[49] = test system: U-251; assay: Anticancer activity against human U251 cells; outline: as §2
[50] = test system: DU-145; assay: Anticancer activity against human DU145 cells; outline: as §1
[51] = test system: HCT-116; assay: Anticancer activity against human HCT116 cells; outline: as §1
[52] = test system: UACC-257; assay: Anticancer activity against human UACC257 cells; outline: as §2
[53] = test system: BT-549; assay: Anticancer activity against human BT549 cells; outline: as §1
[54] = test system: 786-0; assay: Anticancer activity against human 786-0 cells; outline: as §1
[55] = test system: MCF7; assay: Anticancer activity against human MCF7 cells; outline: as §1
[56] = test system: HCC 2998; assay: Anticancer activity against human HCC2998 cells; outline: as §1
[57] = test system: NCI-H322M; assay: Anticancer activity against human NCI-H322M cells; outline: as §1
[58] = test system: SN12C; assay: Anticancer activity against human SN12C cells; outline: as §1
[59] = test system: OVCAR-4; assay: Anticancer activity against human OVCAR4 cells; outline: as §1
[60] = read-out: LC50 (the source's name)

## N=C1NC(=O)/C(=C/c2cn(Cc3ccc(F)cc3)c3ccc(Cl)cc23)S1
[1]
  GI50: > 100 µM
[1]; [60]
  CC50: > 100 µM
[2]
  GI50: 7.49 µM
[2]; [60]
  CC50: > 100 µM
[3]
  GI50: > 100 µM
[3]; [60]
  CC50: > 100 µM
[4]
  GI50: > 100 µM
[4]; [60]
  CC50: > 100 µM
[5]
  GI50: 0.019 µM
[5]; [60]
  CC50: > 100 µM
[6]
  GI50: 31.5 µM
[6]; [60]
  CC50: > 100 µM
[7]
  GI50: > 100 µM
[7]; [60]
  CC50: > 100 µM
[8]
  GI50: 20.8 µM
[8]; [60]
  CC50: > 100 µM
[9]
  GI50: > 100 µM
[9]; [60]
  CC50: > 100 µM
[10]
  GI50: > 100 µM
[10]; [60]
  CC50: > 100 µM
[11]
  GI50: 32 µM
[11]; [60]
  CC50: > 100 µM
[12]
  GI50: > 100 µM
[12]; [60]
  CC50: 30.1 µM
[13]
  GI50: > 100 µM
[13]; [60]
  CC50: > 100 µM
[14]
  GI50: > 100 µM
[14]; [60]
  CC50: > 100 µM
[15]
  GI50: > 100 µM
[15]; [60]
  CC50: > 100 µM
[16]
  GI50: 32.4 µM
[16]; [60]
  CC50: > 100 µM
[17]
  GI50: 1.62 µM
[17]; [60]
  CC50: > 100 µM
[18]
  GI50: 6.45 µM
[18]; [60]
  CC50: > 100 µM
[19]
  GI50: > 100 µM
[19]; [60]
  CC50: > 100 µM
[20]
  GI50: > 100 µM
[20]; [60]
  CC50: > 100 µM
[21]
  GI50: > 100 µM
[21]; [60]
  CC50: > 100 µM
[22]
  GI50: 23.6 µM
[22]; [60]
  CC50: > 100 µM
[23]
  GI50: 4.4 µM
[23]; [60]
  CC50: > 100 µM
[24]
  GI50: 3.67 µM
[24]; [60]
  CC50: > 100 µM
[25]
  GI50: > 100 µM
[25]; [60]
  CC50: > 100 µM
[26]
  GI50: 80.7 µM
[26]; [60]
  CC50: > 100 µM
[27]
  GI50: > 100 µM
[27]; [60]
  CC50: > 100 µM
[28]
  GI50: 60.1 µM
[28]; [60]
  CC50: > 100 µM
[29]
  GI50: 2.47 µM
[29]; [60]
  CC50: > 100 µM
[30]
  GI50: > 100 µM
[30]; [60]
  CC50: > 100 µM
[31]
  GI50: 57.2 µM
[31]; [60]
  CC50: > 100 µM
[32]
  GI50: > 100 µM
[32]; [60]
  CC50: > 100 µM
[33]
  GI50: > 100 µM
[33]; [60]
  CC50: > 100 µM
[34]
  GI50: > 100 µM
[34]; [60]
  CC50: > 100 µM
[35]
  GI50: 3.02 µM
[35]; [60]
  CC50: > 100 µM
[36]
  GI50: > 100 µM
[36]; [60]
  CC50: > 100 µM
[37]
  GI50: > 100 µM
[37]; [60]
  CC50: > 100 µM
[38]
  GI50: > 100 µM
[39]
  GI50: 5.64 µM
[39]; [60]
  CC50: > 100 µM
[40]
  GI50: > 100 µM
[40]; [60]
  CC50: > 100 µM
[41]
  GI50: > 100 µM
[41]; [60]
  CC50: > 100 µM
[42]
  GI50: 11 µM
[42]; [60]
  CC50: > 100 µM
[43]
  GI50: 0.77 µM
[43]; [60]
  CC50: > 100 µM
[44]
  GI50: 38.3 µM
[44]; [60]
  CC50: > 100 µM
[45]
  GI50: 23.5 µM
[45]; [60]
  CC50: > 100 µM
[46]
  GI50: > 100 µM
[46]; [60]
  CC50: > 100 µM
[47]
  GI50: 77.6 µM
[47]; [60]
  CC50: > 100 µM
[48]
  GI50: 2.32 µM
[48]; [60]
  CC50: > 100 µM
[49]
  GI50: 2.94 µM
[49]; [60]
  CC50: > 100 µM
[50]
  GI50: 5.24 µM
[50]; [60]
  CC50: > 100 µM
[51]
  GI50: 5.41 µM
[51]; [60]
  CC50: > 100 µM
[52]
  GI50: 0.013 µM
[52]; [60]
  CC50: 0.3 µM
[53]
  GI50: 98.8 µM
[53]; [60]
  CC50: > 100 µM
[54]
  GI50: 37.4 µM
[54]; [60]
  CC50: > 100 µM
[55]
  GI50: > 100 µM
[55]; [60]
  CC50: > 100 µM
[56]
  GI50: > 100 µM
[56]; [60]
  CC50: > 100 µM
[57]
  GI50: 71 µM
[57]; [60]
  CC50: > 100 µM
[58]
  GI50: > 100 µM
[58]; [60]
  CC50: > 100 µM
[59]
  GI50: 2.49 µM
[59]; [60]
  CC50: > 100 µM
